Rows were chosen to be rich in hits. Some 2.1% of all compounds tested hit in one or more screens of this group.
Mot1-301 SUMO – blocks SUMOylation pathway, rescuing yeast Mot1-301 growth; S. cerevisiae Mot1-301 growth rescue, ATP luminescence, 38.5C; percent above DMSO median, 100 means doubled; growth rescue, % at 18.8 µM; hit rate 1% among 320,000;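 active = every valid replicate shows activation above 250% relative to neutral control wells; inactive = the rest, any valid replicate at or below 250%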;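 also: OY570 slx delta 5 strain wells were the positive control but not used for scaling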
A3A deaminase – human APOBEC3A DNA deaminase inhibition; inhibition, % at 20 µM; recombinant A3A, FAM/TAMRA ssDNA deamination fluorescence; AID 493011; hit rate 0.41% among 330,000;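 active = at least 40% inhibition at 20 µM here, with at most 30% in a related deaminase screen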;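 also: plate controls were A3A with DMSO for no effect and wells lacking A3A enzyme for full effect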
ARFGAP1 inh – inhibitors of rat ARFGAP1; Q62848; inhibition, % at 16.5 µM; Arfgap1-stimulated ARF1 GTP hydrolysis, GDP FP detection; hit rate 0.26% among 360,000;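 active = inhibition above a per-plate limit, mean inhibition of low control wells plus 3 SD, cut at about 25% in these data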;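 also: 0% = DMSO wells with enzyme and 100% = wells lacking Arfgap1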
Target sequence (Q62848 1-136 limits assumed): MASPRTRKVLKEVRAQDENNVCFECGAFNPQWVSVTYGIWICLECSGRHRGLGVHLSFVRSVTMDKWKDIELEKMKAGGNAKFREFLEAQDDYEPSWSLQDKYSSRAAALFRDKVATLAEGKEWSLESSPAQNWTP
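Material: rat Arfgap1 catalytic domain, aa 1-136; also added: human ARF1(Δ1-17)-GTP substrate; compound dosing: one concentration, 16.5 µM, DMSO 1.26%; incubation: GTP hydrolysis reaction 2 h at 25 °C; measured by: Tracer-displacement fluorescence polarization with EDTA stop, 620/688 nm; evaluation: % inhibition from polarization; repeats: one replicate per compound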
ASAP1 inh – inhibitors of human ASAP1 ArfGAP activity; Q9ULH1; ASAP1-stimulated ARF1 GTP hydrolysis, GDP FP detection; inhibition, % at 16.5 µM; hit rate 0.19% among 360,000; AID 624377; in the data active = inhibition above about 25%;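 also: 0% = vehicle with enzyme and substrate and 100% = no enzyme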
A3G deaminase – APOBEC3G (human) deaminase inhibition | Q9HC16 | recombinant A3G, ssDNA deamination FAM/TAMRA fluorescence | inhibition, % at 20 µM | hit rate 0.28% among 330,000 | AID 493012;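 active = inhibition of at least 40% at 20 µM, with no more than 30% in the related APOBEC3A deaminase screen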;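 also: plate controls were DMSO wells with A3G for no effect and wells lacking A3G enzyme for full effect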
Target sequence (Q9HC16 whole entry, looked up): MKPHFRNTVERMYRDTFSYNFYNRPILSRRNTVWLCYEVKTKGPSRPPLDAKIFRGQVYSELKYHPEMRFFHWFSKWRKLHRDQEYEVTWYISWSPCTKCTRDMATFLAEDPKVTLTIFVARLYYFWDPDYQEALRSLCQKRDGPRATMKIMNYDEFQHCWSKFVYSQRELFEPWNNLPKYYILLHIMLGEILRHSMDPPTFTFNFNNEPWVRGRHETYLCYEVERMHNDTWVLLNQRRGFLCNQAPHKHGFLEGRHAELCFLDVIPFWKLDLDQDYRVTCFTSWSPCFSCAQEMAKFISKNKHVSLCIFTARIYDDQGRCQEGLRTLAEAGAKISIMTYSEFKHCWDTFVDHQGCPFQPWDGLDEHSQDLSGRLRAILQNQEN
C2C12 statin – protects C2C12 myotubes from simvastatin toxicity | ATP luminescence, 48 h; scaled: DMSO 0, geranylgeraniol control 100 | rescue of ATP level, % at 7.49 µM | hit rate 0.78% among 330,000 | AID 602340;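 active = mean ATP rescue above about 67%, or every replicate alone reaching that limit, limit read from the data, passing the limit was not always enough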;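 also: myotubes were challenged with 10 µM simvastatin during compound exposure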
ARFGAP1 confirm – rat ARFGAP1 inhibition, confirmed; inhibition, % at 16.5 µM; hit rate 30% among 890; ARFGAP1-stimulated ARF1 GTP hydrolysis, GDP tracer FP; shares compounds with ARFGAP1 inh;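 active = average inhibition over triplicates above the hit cutoff set in the earlier primary screen, cut at about 25% in these data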;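 also: 0% = Arfgap1 plus ARF1-GTP with DMSO and 100% = wells lacking Arfgap1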
Numbers without * were called inactive.

Screening COc1ccc(C(=O)/C=C/c2ccc(O)cc2)c(O)c1C/C=C(\C)CCC=C(C)C returned A3A deaminase -2, ARFGAP1 inh 25*, ASAP1 inh 18, A3G deaminase -8, C2C12 statin 6 and ARFGAP1 confirm 14.
Screening Cc1cccc(NC(=O)C2C(c3ccccc3)C2(Cl)Cl)c1 (centres undefined) returned A3A deaminase 3, ARFGAP1 inh 28*, ASAP1 inh -1, A3G deaminase 2 and ARFGAP1 confirm 9.
`O=C(C[C@@H]1C[C@H]2c3cc(NS(=O)(=O)c4ccccc4)ccc3O[C@H]2[C@H](CO)O1)N1CCCCC1` gave C2C12 statin -1.
Screening C[C@@H]1CN([C@@H](C)CO)C(=O)c2cc(C#CCN(C)C)cnc2O[C@H]1CN(C)C(=O)Cc1cccnc1 returned C2C12 statin -1.
Screening CCn1c(CSc2nc3ccccc3s2)nnc1SCC(=O)c1ccc(O)c(O)c1 returned Mot1-301 SUMO -3, A3A deaminase 3, ARFGAP1 inh 32*, ASAP1 inh -8, A3G deaminase -3, C2C12 statin 32 and ARFGAP1 confirm -1.
For CCCC(=O)N1CCCC1(C)C(=O)Nc1ccc(-n2cccc2)cc1 (centres undefined) the results were ARFGAP1 inh 25*, ASAP1 inh -3, C2C12 statin 5 and ARFGAP1 confirm -7.
For CCN1CCN(Cc2ccc(NC(=O)c3ccc(C)c(NC(=O)c4nccnc4N)c3)cc2C(F)(F)F)CC1 the results were Mot1-301 SUMO 10, A3A deaminase 0, ARFGAP1 inh 11, ASAP1 inh -1, A3G deaminase -7 and C2C12 statin -15.
Screening CC(=O)OCC(=O)Nc1cc(S(=O)(=O)N2CCCCCC2)ccc1Cl returned Mot1-301 SUMO 5, A3A deaminase 2, ARFGAP1 inh 25*, ASAP1 inh -2, A3G deaminase -4, C2C12 statin 5 and ARFGAP1 confirm 0.
Screening Cc1ccccc1NC(=O)Cc1nc(COC(=O)c2cc([N+](=O)[O-])ccc2N)cs1 returned Mot1-301 SUMO 11, A3A deaminase 3, ARFGAP1 inh 29*, ASAP1 inh 0, A3G deaminase -3, C2C12 statin 9 and ARFGAP1 confirm 23.
Screening Cc1cc(N2CCN(C)CC2)nc(-c2ccccc2O)n1 returned Mot1-301 SUMO 1, A3A deaminase -1, ARFGAP1 inh 10, ASAP1 inh 14 and A3G deaminase -6.
C=C(C)CC1(NC(C)c2ccccc2)CCCCC1 (centres undefined) was read as Mot1-301 SUMO -4, A3A deaminase 0, ARFGAP1 inh 31*, ASAP1 inh 12, A3G deaminase 1 and ARFGAP1 confirm -1.
`CC1CC(C)CN(C(=O)COC(=O)c2cc3ccccc3cc2O)C1` (centres undefined) gave Mot1-301 SUMO -5, A3A deaminase 1, ARFGAP1 inh 37*, ASAP1 inh 12, A3G deaminase -2 and ARFGAP1 confirm 32*.
For C[C@@H]1CN([C@@H](C)CO)C(=O)c2cc(C3=CCCCC3)cnc2O[C@H]1CN(C)C(=O)Nc1ccc(F)cc1 the results were C2C12 statin 42.
CCOC(=O)Cn1c(=O)c2c(nc3n2CCCN3Cc2ccccc2)n(C)c1=O was read as Mot1-301 SUMO -17, A3A deaminase -4, ARFGAP1 inh -5, ASAP1 inh 1, A3G deaminase -9 and C2C12 statin -4.
`COc1ccc(C(=O)OCC(=O)Nc2cc(S(=O)(=O)N3CCOCC3)ccc2N2CCCC2)cc1` gave Mot1-301 SUMO 10, A3A deaminase -2, ARFGAP1 inh 23, ASAP1 inh 4 and A3G deaminase -10.
For O=C(COC(=O)/C=C/c1ccc2ccccc2n1)NNC(=O)c1ccccc1 the results were ARFGAP1 inh 49*, ASAP1 inh -16, C2C12 statin 5 and ARFGAP1 confirm -1.
`O=C(C[C@H]1C=C[C@H](NC(=O)Nc2cccc(F)c2)[C@@H](CO)O1)NCC1CC1` gave C2C12 statin 2.
For O=C(c1ccc2c(c1)OCO2)N1CC[C@@H]2[C@@H](CO)Nc3ccc(-c4ccccc4)cc3[C@@H]21 the results were C2C12 statin 62.
`O=C(c1ccncc1)N1C[C@@H]2[C@H](c3ccccc31)[C@@H](CO)N2C(=O)c1ccccn1` gave C2C12 statin 8.
For COc1ccc(CCNC(=O)CN(c2ccccc2OC)S(C)(=O)=O)cc1 the results were Mot1-301 SUMO -1, A3A deaminase -3, ARFGAP1 inh 28*, ASAP1 inh -1, A3G deaminase -4 and ARFGAP1 confirm -6.
Screening COc1ccc(NC2=C(NCCO)C(=O)c3ccccc3C2=O)cc1 returned Mot1-301 SUMO 3, A3A deaminase -2, ARFGAP1 inh 28*, ASAP1 inh -2, A3G deaminase 1 and ARFGAP1 confirm -3.
Screening CCOc1ccc2oc(C(=O)OCC(=O)N3CCCC(C)C3)c(C)c2c1 (centres undefined) returned Mot1-301 SUMO 47, A3A deaminase 0, ARFGAP1 inh 33*, ASAP1 inh 19, A3G deaminase -7, C2C12 statin 1 and ARFGAP1 confirm 33*.
`Cn1c(-c2ccc(F)cc2)cnc1NCc1ccc(C#N)cc1` gave Mot1-301 SUMO -4, A3A deaminase -3, ARFGAP1 inh 12, ASAP1 inh -10, A3G deaminase -4 and C2C12 statin 1.
For NC(Cc1ccc(C(F)(F)F)cc1)c1csc(NC(=O)Nc2ccccc2Cc2ccccc2)n1 (centres undefined) the results were ARFGAP1 inh 33*, ASAP1 inh -5, C2C12 statin -20 and ARFGAP1 confirm 11.
`CC(C(=O)N1CCCCC1)N(C)CC(=O)Nc1ccc(F)c(F)c1F` (centres undefined) gave ARFGAP1 inh 26*, ASAP1 inh 0, C2C12 statin -5 and ARFGAP1 confirm 5.
For COCCn1c(N2CCN(c3ccc(OC)cc3)CC2)nc2c1c(=O)[nH]c(=O)n2C the results were Mot1-301 SUMO -15, A3A deaminase -4, ARFGAP1 inh 2, ASAP1 inh 1, A3G deaminase -6 and C2C12 statin -10.
Screening COCCNC(=O)C[C@H]1C[C@@H]2c3cc(NC(=O)NC4CCCC4)ccc3O[C@@H]2[C@@H](CO)O1 returned C2C12 statin -4.
Screening O=C(Nc1ccc(NC(=O)C2CC2)cn1)c1ccccc1 returned Mot1-301 SUMO -14, A3A deaminase 2, ARFGAP1 inh 5, ASAP1 inh 8, A3G deaminase -5 and C2C12 statin -15.

From PubChem BioAssay
